# SENP8 block-1 – inhibitors of human SENP8 protease. Q96LD8. purified SENP8, Z-RLRGG-aminoluciferin cleavage, luminescence. inhibition, % at 10 µM. hit rate 1.2% among 330,000. AID 2540; in the data active = inhibition above about 50%
# SENP6 inh – inhibitors of human SENP6 protease | Recombinant SENP6 catalytic domain, aminoluciferin luminescence | inhibition, % at 10 µM | hit rate 1.8% among 330,000;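 active = inhibition above about 50% at the single tested dose, limit read from the data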;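 also: plate controls were DMSO wells with enzyme for no effect and DMSO wells lacking enzyme for full effect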
# UBC13 polyUb – blocks human UBC13 polyubiquitin chain formation; inhibition, % at 20 µM; hit rate 0.47% among 330,000; TR-FRET; AID 485273; in the data active = inhibition above about 45%, passing the limit was not always enough
# Apaf-1 inh – blocks human Apaf-1 apoptosome activity. O14727. reconstituted apoptosome caspase-3 activity, DEVD-Rh110 fluorescence. inhibition, % at 20 µM. hit rate 0.71% among 330,000. AID 489030; active = inhibition of at least 40% at 20 µM;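 also: plate controls were DMSO wells for no effect and DEVD-CHO caspase inhibitor wells for full effect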
#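 Medium: Hepes buffer, pH 7.5 / System: biochemical Apaf-1 apoptosome reconstitution / Measured by: Rh110 fluorescence, excitation 480 nm, emission 540 nm / Times: compound with Apaf-1, dATP, procaspase-3 30 min, then 50 min reaction, room temperature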
# SENP7 block – inhibitors of human SENP7 protease | recombinant SENP7, Z-RLRGG-aminoluciferin luminescence, 40 min | inhibition, % at 5 µM | hit rate 1.5% among 330,000;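 active = inhibition above about 50% at the single test dose, limit read from the data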;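 also: plate controls were DMSO with enzyme for no effect and no enzyme buffer wells for full effect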
# SENP8 block-2 – inhibitors of human SENP8 protease. recombinant SENP8, Nedd8 substrate fluorescence. inhibition, % at 20 µM. Q96LD8. AID 602440. hit rate 0.64% among 360,000; in the data active = inhibition mostly above about 40%, no sharp cut-off; inactive = mostly below about 27%
# SENP8 confirm – confirmation of human SENP8 protease inhibitors; shares compounds with SENP7 block; Recombinant SENP8, Z-RLRGG-aminoluciferin luminescence, 60 min; inhibition, % at 12.5 µM; hit rate 40% among 6,200;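 active = mean inhibition across replicates above about 50%, limit read from the data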
# SENP6 conf – confirmation of human SENP6 protease inhibitors; shares compounds with SENP7 block; recombinant SENP6, Z-RLRGG-aminoluciferin luminescence; inhibition, % at 12.5 µM; AID 488915; hit rate 58% among 6,200
# SENP7 conf – human SENP7 inhibition, confirmed | shares compounds with SENP7 block | recombinant SENP7, Z-RLRGG-aminoluciferin luminescence, 40 min | inhibition, % at 12.5 µM | hit rate 69% among 6,200 | AID 488917
# Casp3 select – caspase-3 inhibition (SENP selectivity assay). hit rate 60% among 6,200. shares compounds with SENP7 block. inhibition, % at 12.5 µM. purified caspase-3, Z-DEVD-aminoluciferin luminescence, 60 min;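 active = mean inhibition above about 50%, limit read from the data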;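 also: plate controls were enzyme with DMSO for no effect and wells without caspase-3 for full effect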
# SENP luc ctr – counter-screen for SENP inhibitors: luminescence interference | shares compounds with SENP7 block | Pre-incubated SENP8/Z-RLRGG-aminoluciferin, luciferase luminescence interference | inhibition, % at 12.5 µM | hit rate 39% among 6,200 | AID 488919;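 active = mean inhibition above about 50% when retested at one dose, limit read from the data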;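 also: plate controls were DMSO wells with completed reaction for no effect and substrate without enzyme for full effect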
# * hit, by the source's call; nt = no result given. This is a sample that favours compounds with a hit; in the whole collection about 3.1% have one here.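 The calls were made as follows, unless noted: active = mean inhibition above about 50% in the one-dose retest (limit read from the data); inactive = the rest.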
SMILES,SENP8 block-1,SENP6 inh,UBC13 polyUb,Apaf-1 inh,SENP7 block,SENP8 block-2,SENP8 confirm,SENP6 conf,SENP7 conf,Casp3 select,SENP luc ctr
CC(=O)Nc1ccc(S(=O)(=O)N(CC(=O)NCC2CCCO2)Cc2ccccc2Cl)cc1 (stereo not drawn),nt,nt,nt,nt,nt,4,nt,nt,nt,nt,nt
O=S(=O)(NCC[C@@H]1CC[C@H](NS(=O)(=O)c2cccc(F)c2)[C@@H](CO)O1)c1cccc(F)c1,nt,nt,nt,nt,nt,25,nt,nt,nt,nt,nt
CCc1nc2ccc(C(=O)N(CC)CCN(C)C)cn2c1N(C)C(=O)c1cccc(OC)c1,nt,nt,nt,nt,nt,6,nt,nt,nt,nt,nt
N/C(=N\OC(=O)c1ccc(Cl)cc1)c1ccn[nH]1,58*,73*,4,1,79*,10,80*,77*,92*,87*,83*
O=C(Nc1ccc2c(c1)OCCO2)c1coc2ccccc2c1=O,86*,98*,6,1,98*,-226,86*,85*,92*,71*,14
CN(C)c1ccc(/C=C/C(=O)c2ccccc2O)cc1,86*,92*,-180,6,89*,14,18,27,14,8,-2
CC(C)(C)NC(=O)C1c2ccccc2OCC(=O)N1Cc1ccco1 (stereo not drawn),nt,nt,nt,nt,nt,10,nt,nt,nt,nt,nt
COc1cc2c(C#N)c(N3CCN(c4ccccc4OC)CC3)nc(N)c2c(N)n1,0,16,32,3,12,-402,nt,nt,nt,nt,nt
Cc1cccc(C)c1NC(=O)C1(C)CN(S(C)(=O)=O)CC(=O)N1Cc1cccs1 (stereo not drawn),nt,nt,nt,nt,nt,18,nt,nt,nt,nt,nt
N/C(=N\OCc1ccc([N+](=O)[O-])cc1)c1ccccn1,90*,95*,8,0,96*,nt,94*,94*,100*,95*,71*
COc1ccc2cc3cc(C(=O)N4CCCC(C)C4)oc3nc2c1 (stereo not drawn),59*,80*,4,14,83*,-393,22,16,20,28,2
Cc1ccc(Cn2ccc(-c3cnc(-c4ccccc4)s3)n2)cc1,6,51*,10,19,33,-416,18,36,42,18,21
CC(=O)NCCCc1nc2ccccc2n1Cc1ccccc1F,-7,-14,-4,-10,55*,12,9,8,-2,2,0
COc1cccc(C(=O)Nc2ccc(NC(=O)C3CC3)cn2)c1,60*,85*,8,-25,82*,22,69*,69*,89*,89*,12
COc1ccc(C(=O)/C=C/c2ccc(F)cc2)c(OC(=O)c2ccc([N+](=O)[O-])cc2)c1,-20,38,4,19,-14,29,nt,nt,nt,nt,nt
Nc1sccc1C(=O)N1CCN(c2ccccc2)CC1,nt,nt,nt,nt,nt,20,nt,nt,nt,nt,nt
Cc1ccc(C(=O)O/N=C(\N)c2ccccn2)cc1,98*,99*,2,7,101*,9,99*,99*,102*,98*,88*
CCCCn1c(O)c(/C=C2\C=NN=C2c2ccccc2)sc1=S,-7,-2,-15,15,-10,19,nt,nt,nt,nt,nt
CCOC(=O)COc1cc(N)c(Cl)cc1Cl,80*,-39,8,3,0,-14,2,-1,-4,-1,-6
O=C(c1ccccc1)c1cnc(-c2ccccc2)s1,89*,93*,-7,11,96*,6,54*,50,73*,62*,20
c1ccc(-c2noc(-c3cccnc3)n2)nc1,23,2,-1,0,57*,10,51*,48,78*,85*,58*
